Data from paper PMC9071802 (RSC Advances, 2019).

Assays:
[1] = system: LasR, P. aeruginosa PAO-JP2; settings: read-out: IC50, LasR activity; cited from earlier work
[2] = system: LasR, P. aeruginosa PAO-JG21; settings: read-out: IC50, LasR activity; cited from earlier work
[3] = system: P. aeruginosa MH602 lasB reporter strain (PlasB: gfp(ASV)); assay: Quorum sensing inhibition assay, GFP fluorescence of lasB reporter strain; format: cell-based, Pseudomonas aeruginosa; settings: ± standard deviation, NA: no activity; for inhibition at 62.5 µM / inhibition at 125 µM / inhibition at 250 µM: Pseudomonas aeruginosa; for inhibition at 62.5 µM: read-out: Percentage inhibition of GFP fluorescence, 62.5 μM; for inhibition at 125 µM: read-out: Percentage inhibition of GFP fluorescence, 125 μM; for inhibition at 250 µM: read-out: Percentage inhibition of GFP fluorescence, 250 μM
Procedure, shortened: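 The reporter is a chromosomal lasB promoter–gfp(ASV) fusion responsive to 3-oxododecanoyl-HSL. Cultures were grown overnight in LB10, then diluted 1:100 in ABT with 0.25% tryptone and 0.13% yeast extract plus ampicillin 100 µg mL⁻¹ and gentamicin 20 µg mL⁻¹. Test compound in DMSO was tested at 62.5, 125 or 250 µM, with 1% DMSO controls. Cultures were incubated at 37 °C and shaken briefly before each read. Fluorescence (ex 485/em 535 nm) and OD600 were read every 30 min for 20 h, in triplicate per experiment.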

[4] = system: Human Embryonic Kidney cell lines (HEK-293); assay: Cytotoxicity MTT assay; format: cell-based; settings: HEK-293, 25, 50 and 100 μM, 24 h
Procedure, shortened: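 HEK cells were grown in high-glucose DMEM with 10% FBS and 1% pen-strep at 37 °C and 5% CO₂. They were seeded at 10⁴ cells/well and left overnight. Test compound from DMSO stock was diluted in medium to 25, 50 and 100 µM and applied for 24 h, with a DMSO blank and a positive control. MTT in phenol-red-free DMEM was added for 3 h. Formazan was dissolved in DMSO and read at 570 and 650 nm. Viability was expressed as % of untreated control.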

| SMILES | IC50 [1] | IC50 [2] | inhibition at 62.5 µM [3] | inhibition at 125 µM [3] | inhibition at 250 µM [3] | Cytotoxicity [4] | Percentage inhibition of GFP fluorescence ([3]; 250 μM, 250 µM) |
| --- | --- | --- | --- | --- | --- | --- | --- |
| Cc1cc2nc(N)[nH]c2cc1C [II, 5,6-dimethyl-2-aminobenzimidazole] | 2.3 µM | 1.4 µM |  |  |  |  |  |
| O=C(Cn1cc(-c2ccc([N+](=O)[O-])cc2)nn1)Nc1nc2ccccc2[nH]1 [6p, N-(1H-Benzo[d]imidazol-2-yl)-2-(4-(4-nitrophenyl)-1H-1,2,3-triazol-1-yl)acetamide] |  |  | 63.7 ± 7.51% | 67.1 ± 5.45% | 68.2 ± 3.87% | low cytotoxicity |  |
| Cc1cc2nc(NC(=O)Cn3cc(Cn4cc(Cl)ccc4=O)nn3)[nH]c2cc1C [7f, 2-(4-((5-Chloro-2-oxopyridin-1(2H)-yl)methyl)-1H-1,2,3-triazol-1-yl)-N-(5,6-dimethyl-1H-benzo[d]imidazol-2-yl)acetamide] |  |  | 26.1 ± 7.69% | 29 ± 13.6% | 36.8 ± 7.9% |  |  |
| O=C(Cn1cc(CCCC(=O)Nc2nc3ccccc3[nH]2)nn1)Nc1ccccn1 [11c, N-(1H-Benzo[d]imidazol-2-yl)-4-(1-(2-oxo-2-(pyridin-2-ylamino)ethyl)-1H-1,2,3-triazol-4-yl)butanamide] |  |  | 3.69 ± 11.2% | 15.7 ± 8.81% | 19.4 ± 8.16% |  |  |
| COc1ccc(-c2cn(CC(=O)Nc3nc4cc(C)c(C)cc4[nH]3)nn2)cc1 [7k, N-(5,6-Dimethyl-1H-benzo[d]imidazol-2-yl)-2-(4-(4-methoxyphenyl)-1H-1,2,3-triazol-1-yl)acetamide] |  |  | 20.4 ± 2.59% | 24.3 ± 23.3% | > 40% |  | 40.82 ± 23.41% |
| O=C(Cn1cc(-c2ccc(Br)cc2)nn1)Nc1nc2ccccc2[nH]1 [6j, N-(1H-Benzo[d]imidazol-2-yl)-2-(4-(4-bromophenyl)-1H-1,2,3-triazol-1-yl)acetamide] |  |  | 45.7 ± 5.44% | 46.2 ± 8.52% | 50.7 ± 10.9% |  |  |
| O=C(Cn1cc(-c2cccc([N+](=O)[O-])c2)nn1)Nc1nc2ccccc2[nH]1 [6q, N-(1H-Benzo[d]imidazol-2-yl)-2-(4-(3-nitrophenyl)-1H-1,2,3-triazol-1-yl)acetamide] |  |  | 28.2 ± 10.2% | 36 ± 6.13% | 39.4 ± 5.14% |  |  |
| CCCCCCCc1cn(CC(=O)Nc2nc3ccccc3[nH]2)nn1 [6c, N-(1H-Benzo[d]imidazol-2-yl)-2-(4-heptyl-1H-1,2,3-triazol-1-yl)acetamide] |  |  | 25.7 ± 7.62% | 34.7 ± 11.6% | 42.8 ± 14.6% |  |  |
| Cc1cc2nc(NC(=O)Cn3cc(-c4ccc(C(F)(F)F)cc4)nn3)[nH]c2cc1C [7l, N-(5,6-Dimethyl-1H-benzo[d]imidazol-2-yl)-2-(4-(4-(trifluoromethyl)phenyl)-1H-1,2,3-triazol-1-yl)acetamide] |  |  | 36.1 ± 7.67% | 56.4 ± 5.85% | 65.8 ± 1.91% |  |  |
| CCCCCc1cn(CC(=O)Nc2nc3cc(C)c(C)cc3[nH]2)nn1 [7b, N-(5,6-Dimethyl-1H-benzo[d]imidazol-2-yl)-2-(4-pentyl-1H-1,2,3-triazol-1-yl)acetamide] |  |  | 16.9 ± 5.74% | 20.2 ± 11.5% | 26.6 ± 20.8% |  |  |
| O=C(Cn1cc(-c2ccc(Cl)cc2)nn1)Nc1nc2ccccc2[nH]1 [6i, N-(1H-Benzo[d]imidazol-2-yl)-2-(4-(4-chlorophenyl)-1H-1,2,3-triazol-1-yl)acetamide] |  |  | 52.9 ± 8.86% | 60.5 ± 6.16% | 65 ± 8.25% |  |  |
